From the EternaBench riboswitch data

Test system: MS2 coat protein
Test: apparent Kd, MS2 coat protein; higher = weaker binding; RNA-MaP array; FMN 200 µM where present
Summary of the method: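 Stalled E. coli RNA polymerase produced the designs on Illumina sequencing-chip clusters. SNAP-549-labelled MS2 coat protein was added from 0.7 or 1.5 nM, doubling to 3 µM, without and then with constant ligand, in 100 mM Tris-HCl pH 7.5, 80 mM KCl, 4 mM MgCl2, BSA, DTT, yeast tRNA and Tween-20. The apparent Kd is the median of filtered per-cluster fits of green signal normalised to red-channel RNA signal and control-cluster median Fmax.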

[1] = designed as: OFF switch for flavin mononucleotide, no ligand
[2] = ligand present: flavin mononucleotide, designed as: OFF switch for flavin mononucleotide
[3] = designed as: ON switch for flavin mononucleotide, no ligand
[4] = ligand present: flavin mononucleotide, designed as: ON switch for flavin mononucleotide

Row | Sequence | apparent Kd [1] [nM] | apparent Kd [2] [nM] | apparent Kd [3] [nM] | apparent Kd [4] [nM]
1 | ACUCGACAUGAGGAUCACCCAUGUGAGGAUAUGGCCUGUUUGGCGUGUGCUGGCUCUGUCAGAAGGCGCGUGGG | 41.7 | 89.3 |  | 
2 | GAGUGACAUGAGGAUCACCCAUGUGAGGAUAUCGGACGGACCAAAUUAACAAUUUUUGCGAGAAGGCACAUCGG | 59.5 | 72.4 |  | 
3 | AAAACAGCGCGUCCCGCGCCAACUACAGAAGGCCAACAUGAGGAUCACCCAUGUACAAACUAGAUGGAGGAUAUGUAGGUUCUA |  |  | 6.35 | 4.5
4 | UUUUAACAUGAGGAUCACCCAUGUCGUUCAAAUCAAGGAUAUCAAGCGUGUGCACACGCCUGAGAAGGUGAAGCUC |  |  | 55.8 | 98.9
5 | UUUAUUUUGCAAGGAUAUGUUUAAUUUUAGUUUCCUUACACAUGAGGAUCACCCAUGUUAUACUUACAGAAGGUGCAUAAUUUU | 173 | 94.6 |  | 
6 | GGCUAGUGAGGAUAUACGUGCACUCCUCAGUCGCCAGUCGGACAUGAGGAUCACCCAUGUAGAAGGUAUCGGCA | 27.8 | 30.2 |  | 
7 | AUAUCUCCCGAGAAGGACGUACCACAUGUUGAUCACCGAUAUAAGGAACGUAGGAUAUUGGACAUGAGGAUCACCCAUGUGGAU |  |  | 391 | 23.6
8 | GGAUCCAACACAGGAUAUGCUGGACUUUGUCCAGCAGAAGGGUGAAGAACAUGAGGAUCACCCAUGUGGAUCCAUAUAUUUUAU |  |  | 262 | 16.5
9 | AAUAAACUCACAGGAUAUAGCAGAGGUCACGUGAACUUACAGGCGACGAUGCUAGAAGGGUGACCACAUGAGGAUCACCCAUGU |  |  | 862 | 135
10 | AGUAUUGUAGGGUAUCCAACAUGAGGAUCACCCAUGUACCAGAGAAGGACCCAGGCAUUGCUUGGGUAGGAUAUCUGCGCAUCA | 18.4 | 193 |  | 
11 | AGCUACGUUUCGUAGCAGCUAGGUGAGGAUAUCCUUUACAUGAGGAUCACCCAUGUAUAGCCAUGGGAGAAGGCGCCUAGAAAG |  |  | 181 | 16.9
12 | GGCCCACAUGAGGAUCACCCAUGUGAGGAUAUGUUAGUUUCGGCGAAAGCCGAAAUUAACAGAAGGCACAGGCC | 11.7 | 13.6 |  | 
13 | UAUAAUUAGUAGAAGGACGGAGAGUAAGAAGUCGUAGGAUAUACAUAAGACAUGAGGAUCACCCAUGUGUGUAUGUUGGGUAGG | 6.76 | 6.7 |  | 
14 | UGACUCGGAGGAUAUACAUGAGGAUCACCCAUGUUUACUUGCCGCCGAGUAACCUGGUGUAGAAGGUCGAGUGU | 17.2 | 13.7 |  | 
15 | GGAUCUUGGGUCAGGAUAUGCUGGUAUUUUUGCCAGCAGAAGGGACAUGAGGAUCACCCAUGUUCUUGGUUUUG | 10.7 | 13.9 |  | 
16 | UGUCGAAGCAGAGGAUAUUACAUGAGGAUCACCCAUGUAUGAACCAAUAGCUGGAAACAGCAAUGUAAGAAGGCUGCUCCGACA | 11.8 | 138 |  | 
17 | UGUUUGCGGCAGGAUAUCCAUCCGCGGUGUGGUGGAGAAGGGCUGACAUGAGGAUCACCCAUGUGCGUCCUGUU | 23.6 | 27.9 |  | 
18 | GCCGUAAAUGUGAGGAUAUACCUAUGGAAACAUAGGUAGAAGGCACAUGAGGAUCACCCAUGUCCUUAAUCGGC | 447 | 406 |  | 

Row | Sequence | apparent Kd [1] [nM] | apparent Kd [2] [nM] | apparent Kd [3] [nM] | apparent Kd [4] [nM]
19 | UUAGCAACAUGAGGAUCACCCAUGUAGGAUAUCGCUAUUGUAAUCAUGAAACAUGAUUACAAUAGCGAGAAGGACAUAUGCUAA | 6.42 | 9.48 |  | 
20 | AAGGGCUGAGGAUAUGCGCGGGCAAGAUCCUCAAUCCCAAAACAUGAGGAUCACCCAUGUAGAAGGCAGAAAUA | 33.2 | 24.2 |  | 
21 | GUGGCAUACUGAGGAUAUUCAUAUAAUAAAUAAACAUGAGGAUCACCCAUGUGGCGAAAGCCUUGGGAGAAGGCAGAAUGCUAC |  |  | 521 | 46.7
22 | GCACGGUAUGUAGGAUAUGCAUAGCAUUGCUAUGCAGAAGGACAUGAGGAUCACCCAUGUAUGUAUUCCAUACUAAUCCCGUGC | 5.89 | 5.79 |  | 
23 | UUCGUGCAGCUUUGCUGUACGCGUACAUGAGGAUCACCCAUGUAGGAUAUGGUAGGCCAAGCUUACUAGAAGGAUAUAGUGAUC | 95.5 | 88.7 |  | 
24 | UUGGUUGUCGUAGGAUAUGUAGGAUAUUCCUACAUGAGGAUCACCCAUGUUCGCAUGGAAGAAGGACAGAAUGACGAUGACCAG |  |  | 1110 | 27.1
25 | UGUCGGAGCAGAGGAUAUACAUGAGGAUCACCCAUGUAAAUGAAAGAUAAGCUGGAAACAGCAAUGUAGAAGGCUGCUCCGACA | 18.4 | 88 |  | 
26 | CAGCGAUAGCUAAAGUAUCUAUCAGAGGAUAUUUAUGAAACAUGAGGAUCACCCAUGUGACACUGGGAGAAGGCUGAUAGAUAG |  |  | 10.1 | 5.25
27 | ACCGCUCGAGGAUAUACAUGAGGAUCACCCAUGUAACCCAGAAGCAAGGCCUCAGGAUGUAGAAGGCGACGCAA | 14 | 14.2 |  | 
28 | UCCGCAAGUGAAGGAUAUACGGCUGAAGAGCCAGUAGAAGGUCACAUGAGGAUCACCCAUGUCUACCGCUACGAGAUAUUACAA | 19.1 | 59.5 |  | 
29 | UCAGUAGAGUCAGGAUAUACCGAAAAGAAUCCUCACAUGAGGAUCACCCAUGUAGAAGGGACUCUACUGUAAGUCGGAAACGAC | 91.8 | 868 |  | 
30 | AAUACAUGAGGAUCACCCAUGUAAAGAUCUGUUAAUAGAUGUGAGGAUAUACUAAAUUUUAGGUAGUAGAAGGCACUGGGUACA |  |  | 22.1 | 26
31 | ACCUUACAUGAGGAUCACCCAUGUUAGGAUAUCUCGCUUGCGCAAUCACAGCACAAGCAGAGAAGGGACGCGGG | 28.1 | 32.5 |  | 
32 | GCGUUAGUAUCACAUGUAUUACAUGAGGAUCACCCAUGUUACUAGGAUAUGUAUUAGUAUUAUCAACAGAAGGAGUAAUAACGC | 12.5 | 17.6 |  | 
33 | AGUAACAGAGGAUAUACUAUUUUAUGUGUUUGUUAUUUUGAACAUGAGGAUCACCCAUGUAGAAGGCUGAAUAA | 25 | 26 |  | 
34 | UUACUGCGAGGAUAUGCGAUCCAGACCAUGAUGUAAUUCCGACAUGAGGAUCACCCAUGUAGAAGGUGCAGUGG | 22.4 | 27.1 |  | 
35 | UAAUGUAUAUAGGAUAUCUAGCUGGAUACAGCUAGAGAAGGAUGUACAUGAGGAUCACCCAUGUAAAUCGAUCA | 23.2 | 55.7 |  | 
36 | ACAUGACAUGAGGAUCACCCAUGUGAGGAUAUGCGAAAAAAAUUUUUAAAAAAAAUUGGCAGAAGGCACAAAAU | 121 | 139 |  | 
